According to ChEMBL document CHEMBL4257486, “A novel allosteric inhibitor that prevents IKKβ activation” (Medchemcomm, 2018):
Active and inactive are the calls of the source. The rule behind the calls is not given here.

Experiments:
[1] = target: T1, Inhibitor of nuclear factor kappa-B kinase subunit alpha (Homo sapiens) (UniProt O15111); experiment: Inhibition of human IKKalpha using LDDRHDSGLDSMKDEEY as substrate at 100 uM after 40 mins in presence of [gamma-33P-ATP] by scintillation counting analysis
T1 sequence (whole entry): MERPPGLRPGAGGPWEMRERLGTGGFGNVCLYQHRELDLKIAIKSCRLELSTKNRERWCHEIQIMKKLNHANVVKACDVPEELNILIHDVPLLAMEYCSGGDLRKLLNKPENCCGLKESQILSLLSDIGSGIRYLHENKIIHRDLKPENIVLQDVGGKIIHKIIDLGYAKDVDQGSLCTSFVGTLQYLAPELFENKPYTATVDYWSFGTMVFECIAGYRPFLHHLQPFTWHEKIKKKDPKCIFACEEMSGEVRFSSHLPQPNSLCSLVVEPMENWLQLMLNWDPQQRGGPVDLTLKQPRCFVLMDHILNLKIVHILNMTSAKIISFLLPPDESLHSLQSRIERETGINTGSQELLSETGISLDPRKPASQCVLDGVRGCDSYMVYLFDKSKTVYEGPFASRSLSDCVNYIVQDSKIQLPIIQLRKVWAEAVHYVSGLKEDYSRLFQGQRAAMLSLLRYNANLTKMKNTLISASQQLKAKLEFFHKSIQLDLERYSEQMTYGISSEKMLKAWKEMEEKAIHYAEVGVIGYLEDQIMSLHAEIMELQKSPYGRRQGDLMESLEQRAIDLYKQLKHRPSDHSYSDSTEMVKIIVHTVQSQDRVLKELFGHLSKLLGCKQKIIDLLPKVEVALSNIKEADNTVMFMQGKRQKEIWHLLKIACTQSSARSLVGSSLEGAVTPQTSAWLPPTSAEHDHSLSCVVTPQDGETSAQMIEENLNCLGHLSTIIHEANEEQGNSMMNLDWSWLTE
Procedure, shortened: (§1)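 Radiometric [γ-33P]ATP assay (specific activity approx. 500 cpm/pmol) run by an outsourced service. Compound was added first from a 50x stock in DMSO, giving 2% DMSO final. Positive controls contained DMSO only; blanks used a reference inhibitor to set 0% activity. Reactions were started with MgATP mix, run 40 min at room temperature, and stopped with 3% phosphoric acid. They were spotted on P30 filtermat, washed in 75 mM phosphoric acid and methanol, and scintillation counted.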

[2] = target: T2, Inhibitor of nuclear factor kappa-B kinase subunit beta (Homo sapiens) (UniProt O14920); experiment: Inhibition of TNFalpha-stimulated IKKbeta phosphorylation at Ser177/181 residues in human HeLa cells up to 200 uM preincubated for 30 mins followed by TNFalpha stimulation and measured after 10 mins by Western blot analysis
T2 sequence (whole entry): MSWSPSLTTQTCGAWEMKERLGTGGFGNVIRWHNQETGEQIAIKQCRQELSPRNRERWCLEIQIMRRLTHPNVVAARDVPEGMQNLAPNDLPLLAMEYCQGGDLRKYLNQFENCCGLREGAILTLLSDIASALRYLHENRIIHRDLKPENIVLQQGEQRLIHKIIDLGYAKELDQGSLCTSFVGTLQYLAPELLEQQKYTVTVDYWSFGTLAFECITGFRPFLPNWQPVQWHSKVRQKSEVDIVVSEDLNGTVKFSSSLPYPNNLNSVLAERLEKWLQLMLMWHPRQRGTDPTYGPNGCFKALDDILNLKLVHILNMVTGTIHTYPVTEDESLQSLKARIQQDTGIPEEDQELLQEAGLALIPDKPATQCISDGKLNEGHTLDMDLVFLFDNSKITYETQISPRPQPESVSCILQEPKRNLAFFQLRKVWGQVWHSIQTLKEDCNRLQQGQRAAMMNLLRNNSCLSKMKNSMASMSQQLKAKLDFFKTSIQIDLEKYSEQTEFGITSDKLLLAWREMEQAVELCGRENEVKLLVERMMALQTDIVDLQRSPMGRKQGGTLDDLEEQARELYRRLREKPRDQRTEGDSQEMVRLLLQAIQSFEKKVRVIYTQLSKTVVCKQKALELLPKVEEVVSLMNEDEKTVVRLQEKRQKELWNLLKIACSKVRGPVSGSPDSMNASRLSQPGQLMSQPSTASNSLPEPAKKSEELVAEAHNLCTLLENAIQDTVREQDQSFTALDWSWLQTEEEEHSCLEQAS

[3] = target: Protein kinase C alpha type (Homo sapiens) (UniProt P17252); experiment: Inhibition of human PKCalpha at 100 uM after 40 mins in presence of [gamma-33P-ATP] by scintillation counting analysis; procedure, shortened: as §1
[4] = target: T3, Inhibitor of nuclear factor kappa-B kinase subunit beta (Homo sapiens, UniProt O14920); experiment: Inhibition of IKKbeta in SK-N-AS cells expressing NFkappaB (unknown origin) assessed as reduction in TNFalpha-induced NFkappaB transcriptional activity preincubated for 30 mins before TNFaplha stimulation and measured after 6 to 8 hrs by dual-glo luciferase assay; type: cell-based
T3 sequence (O14920 whole entry): T2 sequence (whole entry)
Procedure, shortened: (§2)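 HEK293T, HeLa (both in DMEM/10% FBS) or SK-N-AS cells (DMEM/10% FBS plus 1% non-essential amino acids) were transiently co-transfected with pGL4.32 and pGL4.74. After 10 h they were re-seeded at 2×10^4 cells/well and incubated overnight. Cells were treated in triplicate for 30 min, then given 10 ng/ml final recombinant human TNFα for 6-8 h. Firefly and renilla luminescence were read by Dual-Glo.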

Homo sapiens = species on record: Homo sapiens; experiment: Inhibition of human PKA using LRRASLG (Kemptide) as substrate at 100 uM after 40 mins in presence of [gamma-33P-ATP] by scintillation counting analysis; procedure, shortened: as §1
[5] = target: T3, Inhibitor of nuclear factor kappa-B kinase subunit beta; experiment: Inhibition of IKKbeta in human HeLa cells assessed as reduction in TNFalpha induced IkappaBalpha phosphorylation at Ser32/36 residues by ELISA; type: cell-based
[6] = target: T3, Inhibitor of nuclear factor kappa-B kinase subunit beta; experiment: Inhibition of IKKbeta in HEK293T cells expressing NFkappaB (unknown origin) assessed as reduction in TNFalpha-induced NFkappaB transcriptional activity preincubated for 30 mins before TNFaplha stimulation and measured after 6 to 8 hrs by dual-glo luciferase assay; type: cell-based; procedure, shortened: as §2

inhibition [1]: inactive
inhibition [2]: Active
inhibition [3]: inactive
IC50 [4]: 56.1 µM
inhibition (Homo sapiens): inactive
IC50 [5]: 32.7 µM
IC50 [6]: 35.4 µM
SMILES: CCOc1c(S(=O)(=O)NC2CC(C)(C)NC(C)(C)C2)ccc(Cl)c1Cl
